Compound activity from PubChem BioAssay.
A selection: hits, their analogues and other compounds. The true share with any hit is near 2.6%.
NR2E3 ag-1 = human photoreceptor-specific nuclear receptor agonism. Q9Y5X4. CHO-S Gal4-NCOR/VP16-NR2E3 two-hybrid, luciferase. inhibition of corepressor binding, % at 3.98 µM. actives 0.35% (n = 360,000);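 active = inhibition above the mean of all tested compounds plus 3 SD, cut at about 70% in these data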;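 note: 0% = DMSO with NR2E3 transfected cells and 100% = cells lacking NR2E3 construct; higher means lower luciferase signal from less NR2E3 corepressor binding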
Target sequence (Q9Y5X4 whole entry, looked up, the tested form may be a part): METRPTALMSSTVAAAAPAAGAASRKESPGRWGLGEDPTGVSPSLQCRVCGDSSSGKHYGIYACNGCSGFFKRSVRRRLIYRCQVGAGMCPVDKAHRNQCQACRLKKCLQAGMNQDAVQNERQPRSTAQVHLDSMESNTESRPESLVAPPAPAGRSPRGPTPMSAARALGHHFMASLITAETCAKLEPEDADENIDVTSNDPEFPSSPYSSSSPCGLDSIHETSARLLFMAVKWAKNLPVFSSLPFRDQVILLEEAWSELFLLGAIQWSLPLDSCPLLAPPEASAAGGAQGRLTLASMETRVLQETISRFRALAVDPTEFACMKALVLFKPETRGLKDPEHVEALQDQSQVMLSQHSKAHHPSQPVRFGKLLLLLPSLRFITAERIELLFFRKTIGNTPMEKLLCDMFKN
NR1D1 modulator = Rev-erb alpha (human) modulation; P20393; Rev-erbα–FITC-DNA binding, fluorescence polarization, 90 min; activity, % at 10 µM; actives 0.79% (n = 370,000);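 active = activity above about 14%, limit read from the data; passing the limit was not always enough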;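 note: 0% = DMSO wells with 35 nM protein and 100% = DMSO wells with 750 nM protein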
rCAG RNA binder = binds r(CAG) RNA repeats. actives 1.3% (n = 370,000). r(CAG) RNA repeat, TO-PRO-1 dye displacement fluorescence. inhibition, % at 3 µM;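 active = inhibition above the plate cutoff, the mean of all test compounds on that plate plus 3 SD, cut at about 35% in these data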;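 note: 0% = DMSO alone and 100% = 100 µM mitoxantrone as full dye displacement; higher means more dye released from RNA so lower well fluorescence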
NR2E3 ag-2 = agonists of human nuclear receptor NR2E3. Q9Y5X4. GST-NR2E3/biotin-RetCOR TR-FRET, 1536-well. inhibition of corepressor binding, % at 4.78 µM. actives 0.12% (n = 320,000);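 active = percent inhibition above the cutoff of mean plus 3 SD of all tested compounds, set per screening campaign, cut at about 20% in these data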;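 note: 0% = DMSO wells and 100% = biotin wells as full block of FRET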
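Test system: GST-NR2E3 and biotin-RetCOR proteins | Quantity: 1.35 nM GST-tagged NR2E3 final | Medium: Tris pH 7.5 | Also added: 7 nM biotin-RetCOR | Dosing: Compound at 4.8 µM, single dose | Timing: 5 h at 4 °C | Detection: Time-resolved FRET | Read-out basis: Percent inhibition | Benchmarks: Biotin wells as high control, 0.6% DMSO wells as low control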
PG9 binder = small molecules binding HIV-1 gp120 antibody PG9; TR-FRET gp120-PG9 antibody binding; inhibition, % at 6.7 µM; actives 0.43% (n = 360,000); in the data active = inhibition above about 8.5%
NR2E3 agonist cf = NR2E3 (human) agonism, confirmation. shares compounds with NR2E3 ag-2. cell-free NR2E3 corepressor release, TR-FRET, 5 h. activation (reported as inhibition), % at 3.98 µM. actives 39% (n = 360). AID 2379; in the data active = activation above about 20%
PPARg-NCOR2 ctr = counter-screen for NR2E3 agonists: human PPARgamma-NCOR2 interaction agonists. TR-FRET PPARg-NCOR2 coregulator interaction, biochemical. AID 504787. actives 45% (n = 360). shares compounds with NR2E3 ag-2. inhibition, % at 3.98 µM; in the data active = inhibition above about 20%;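 note: 0% = DMSO vehicle and 100% = wells without protein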
PG9 bind confirm = confirmation of small molecules binding HIV-1 gp120 antibody PG9; inhibition, % at 6.7 µM; AID 651571; TR-FRET PG9 antibody binding, biochemical; shares compounds with PG9 binder; actives 90% (n = 1,500); in the data active = inhibition above about 9%
PGV04 counter = counter-screen for PG9 binders: binding control antibody PGV04. shares compounds with PG9 binder. TR-FRET PGV04 antibody-gp120 binding, biochemical. inhibition, % at 6.7 µM. actives 95% (n = 1,500). AID 651604; in the data active = inhibition above about 9.5%
Starred values were filed as active, the others as inactive; . = no result given.

SMILES	NR2E3 ag-1	NR1D1 modulator	rCAG RNA binder	NR2E3 ag-2	PG9 binder	NR2E3 agonist cf	PPARg-NCOR2 ctr	PG9 bind confirm	PGV04 counter
CC=C1OC(n2cnc3c(N)ncnc32)C(O)C1O (stereo not given)	-1.4	-11.4	-0.5	.	1.2	.	.	.	.
Cc1ccc(/C=N/NC(=O)c2cccc(S(=O)(=O)Nc3ccccc3Cl)c2)s1	3.7	-0.6	34.0	5.5	-4.0	.	.	.	.
C/C(=C(/CCOC(=O)C(C)C)SS/C(CCOC(=O)C(C)C)=C(\C)N(C=O)Cc1cnc(C)nc1N)N(C=O)Cc1cnc(C)nc1N	.	2.6	.	.	.	.	.	.	.
CC(=O)NC1=NN(c2ccccc2)C(=O)C1	-4.0	-1.5	0.5	-2.5	-3.8	.	.	.	.
Cn1c(=S)[nH]c2c(c1=O)C(C)(C)Cc1ccccc1-2	14.9	-4.5	-1.6	38.8*	17.1*	41.4*	34.8*	11.2*	11.3*
Cc1cc(N2C(=O)C(O)=C(C(=O)c3cc4ccccc4o3)C2c2cccs2)no1 (stereo not given)	13.1	0.1	29.7	24.1*	9.3*	31.3*	34.0*	27.6*	46.1*
CCCCNS(=O)(=O)c1cccc(NC(=O)[C@@H]2O[C@H](CO)[C@@H](O)[C@H]2O)c1	-3.0	-8.0	1.6	.	-0.9	.	.	.	.
Nc1c(CNCc2nnn(Cc3ccccc3)c2N)nnn1Cc1ccccc1	5.8	0.6	5.8	.	-0.1	.	.	.	.
COc1ccccc1N(C(=O)c1snc(C(N)=O)c1N)C(C(=O)NC1CCCC1)c1ccco1 (stereo not given)	-1.4	2.1	0.2	4.1	-0.7	.	.	.	.
COc1ccc(/C=C/c2cc(O)cc(OC3OC(CO)C(O)C(O)C3O)c2)cc1 (stereo not given)	-105.2	0.2	0.2	.	-1.1	.	.	.	.
CC(=O)NCCNc1nc2cc(-c3ccc(C)cc3)sc2c(=O)n1C	-34.0	-4.9	4.4	.	1.3	.	.	.	.
CN1CCN(NC(=O)c2cc(-c3ccc(Br)s3)nc3ccccc23)CC1	-9.2	-0.6	5.0	26.5*	18.9*	16.1	19.9*	38.9*	67.8*
CC1CCCN(C(=O)CSc2cnc3ccccc3n2)C1 (stereo not given)	-56.2	4.3	-3.9	48.3*	30.2*	14.0	11.2	34.8*	38.6*
O=C(Nc1ccc(S(=O)(=O)Nc2nccs2)cc1)c1ccncc1	-6.2	-2.3	2.2	.	-1.0	.	.	.	.
O=C(C1=C(O)C(=O)N(CCN2CCOCC2)C1c1cccc(Br)c1)c1cc2ccccc2o1 (stereo not given)	-20.8	-1.8	30.2	35.4*	22.6*	51.8*	56.9*	34.0*	43.2*
O=C(O)c1cc2ccccc2c2cc(Br)ccc12	-10.6	0.3	0.6	23.4*	23.2*	19.0	55.8*	27.6*	35.6*
CN(C)CCN1C(=O)C(O)=C(C(=O)c2cc3ccccc3o2)C1c1cccc(Br)c1 (stereo not given)	-3.0	6.2	8.3	36.0*	31.5*	35.9*	33.9*	38.0*	46.8*
Cc1cc(C(=O)N(C)CC(=O)Nc2ccc(Cl)c(C(F)(F)F)c2)no1	19.6	-1.0	0.8	6.3	1.1	.	.	.	.
C[C@H]1[C@@H](OC(=O)NCc2cccs2)CC[C@@]23CCCN2C(=O)CCC[C@@H]13	.	-5.9	.	.	.	.	.	.	.
CCC1(C)Cc2ccccc2-c2[nH]c(=S)[nH]c(=O)c21 (stereo not given)	12.1	-0.7	2.2	31.2*	32.4*	19.6*	17.4	5.6	7.9
Cc1ccc(C(=O)/C=C/c2c[nH]c3ccccc23)cc1	-61.0	7.6	14.0	3.1	-2.7	.	.	.	.
Cc1nc2ccccc2nc1SCC(=O)N1CCC(C)CC1	15.1	3.3	-5.7	22.2*	37.5*	12.9	16.4	33.7*	41.6*
O=S(=O)(CS(=O)(=O)c1ccc(Br)cc1)c1ccc(Br)cc1	.	-2.3	6.1	.	0.7	.	.	.	.
N#CCCSc1ncnc2c1oc1ccccc12	-11.9	1.5	0.2	20.8*	20.2*	-1.9	5.8	46.1*	57.3*
Cc1ccc(C2C(C(=O)c3cc4ccccc4o3)=C(O)C(=O)N2c2cc(C)on2)cc1 (stereo not given)	26.6	4.9	19.5	23.0*	17.8*	27.9*	34.5*	28.9*	37.5*
SMILES	NR2E3 ag-1	NR1D1 modulator	rCAG RNA binder	NR2E3 ag-2	PG9 binder	NR2E3 agonist cf	PPARg-NCOR2 ctr	PG9 bind confirm	PGV04 counter
O=c1c2cc(F)ccc2sn1-c1ccc(F)cc1	46.4	.	.	0.8	.	.	.	.	.
Cc1cc(SCC(=O)NC2CCCC2)nc2ccccc12	-10.2	4.3	-0.4	22.0*	15.7*	8.3	5.0	30.9*	44.5*
CCN(CC)CCN1C(=O)C(O)=C(C(=O)c2cc3ccccc3o2)C1c1cccnc1 (stereo not given)	-26.7	4.1	2.5	28.2*	24.2*	26.7*	28.4*	36.2*	45.8*
Nc1cccc2c(O)cc(S(=O)(=O)O)cc12	-24.1	.	.	.	.	.	.	.	.
CCOc1ccc(Br)cc1C(=O)Nc1ccc(C(=O)NCC(C)C)cc1	4.7	6.5	-0.8	33.7*	23.8*	32.7*	38.0*	23.7*	31.1*
CCOC(=O)C1=CCN(S(=O)(=O)c2ccccc2C)C1c1ccc(Br)cc1 (stereo not given)	0.5	0.0	-1.1	.	2.5	.	.	.	.
COc1ccc([C@H]2C[C@H](n3cc(COC(=O)c4ccccc4)nn3)[C@@H](O)CN2Cc2cccs2)cc1	-8.9	-6.3	9.0	.	-1.9	.	.	.	.
COC(=O)c1cc2n3ccccc3c(C)c(-c3ccccc3)c-2c1C(=O)OC	-12.8	3.5	6.8	59.4*	20.6*	63.5*	62.9*	29.2*	39.3*
O=C(COc1cccc(Br)c1)N/N=C/c1ccc2c(c1)OCCO2	17.6	-3.0	4.9	.	2.0	.	.	.	.
COC(=O)c1cc2c(c3c4cc(F)ccc4n(S(=O)(=O)c4ccccc4)c13)C(=O)N(Cc1ccc(N(C)C)cc1)C2	.	4.1	12.1	.	-1.6	.	.	.	.
COC1CC2CCC(C)C(O)(O2)C(=O)C(=O)N2CCCCC2C(=O)OC(C(C)CC2CCC(O)C(OC)C2)CC(=O)C(C)/C=C(\C)C(O)C(OC)C(=O)C(C)CC(C)/C=C/C=C/C=C/1C (stereo not given)	.	-3.1	.	.	.	.	.	.	.
Cc1cc(N2C(=O)C(O)=C(C(=O)c3ccco3)C2c2ccccc2F)no1 (stereo not given)	-17.0	-3.8	3.1	28.3*	10.2*	12.0	12.8	9.8*	27.6*
